From ChEMBL document CHEMBL3351489, “Design, synthesis, and structure-activity relationships of a series of novel N-aryl-2-phenylcyclopropanecarboxamide that are potent and orally active orexin receptor antagonists” (Bioorg Med Chem, 2014)
In brackets after ≈: the same amount, converted by molar mass. Activity calls are given as the source filed them. The calls are words filed in the database; no cut-off is given here.

Columns and labels:
Orexin receptor type 2 = molecular target: T1, Orexin receptor type 2 (Homo sapiens, UniProt O43614); assay: Displacement of [125I]-Orexin A from human OX2R expressed in CHO cells after 30 mins by topcount analysis; format: cell-based
T1 sequence (O43614 whole entry): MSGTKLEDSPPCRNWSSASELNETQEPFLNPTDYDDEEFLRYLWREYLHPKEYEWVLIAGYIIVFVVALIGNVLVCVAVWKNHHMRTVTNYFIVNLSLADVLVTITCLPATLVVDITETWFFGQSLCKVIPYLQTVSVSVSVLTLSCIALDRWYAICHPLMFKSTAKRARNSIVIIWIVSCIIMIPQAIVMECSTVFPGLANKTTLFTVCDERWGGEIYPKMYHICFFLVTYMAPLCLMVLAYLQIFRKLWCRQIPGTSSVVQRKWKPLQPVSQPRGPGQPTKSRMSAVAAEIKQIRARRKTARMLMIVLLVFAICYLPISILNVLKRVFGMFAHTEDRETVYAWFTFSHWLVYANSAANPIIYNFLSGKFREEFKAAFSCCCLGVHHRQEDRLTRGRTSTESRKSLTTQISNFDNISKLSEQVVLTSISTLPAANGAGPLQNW

[1] = molecular target: T2, Orexin/Hypocretin receptor type 1 (Homo sapiens, UniProt O43613); assay: Displacement of [125I]-Orexin A from human OX1R expressed in CHO cells after 30 mins by topcount analysis; format: cell-based
T2 sequence (O43613 whole entry): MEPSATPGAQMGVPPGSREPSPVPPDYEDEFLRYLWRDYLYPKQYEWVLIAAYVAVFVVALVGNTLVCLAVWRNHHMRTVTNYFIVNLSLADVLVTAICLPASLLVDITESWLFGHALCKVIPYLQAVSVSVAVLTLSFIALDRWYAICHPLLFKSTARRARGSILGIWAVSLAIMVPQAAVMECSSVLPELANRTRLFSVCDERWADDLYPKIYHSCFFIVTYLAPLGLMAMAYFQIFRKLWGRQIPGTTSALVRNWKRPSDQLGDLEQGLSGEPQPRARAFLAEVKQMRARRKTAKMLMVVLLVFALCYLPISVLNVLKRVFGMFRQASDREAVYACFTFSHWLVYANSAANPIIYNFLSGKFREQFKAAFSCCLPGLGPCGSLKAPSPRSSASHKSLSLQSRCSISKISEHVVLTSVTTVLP
Method in brief: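 Membranes from CHO cells expressing human OX1R, […] per well, in 25 mM HEPES pH 7.5 with MgCl2, CaCl2, 0.5% BSA, sodium azide, Tween 20; incubated with [125I]-orexin A 30 min at rt on scintillation plate, washed, counted. Nonspecific binding with excess unlabelled orexin A; % inhibition from DPM; mean of 3 wells, single measurement.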

[2] = Ratio of efflux ratio of permeability in pig LLC-MDR1 cells to efflux ratio of permeability in pig LLC-PK1 cells; format: ADME, cell-based, Sus scrofa
Method in brief: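 LLC-PK1 and MDR1-transfected LLC-PK1 cells grown 5 days on porous inserts (5% CO2, 37 °C). Monolayers preincubated 2 h in HBSS with 10 mM HEPES; compound added apical or basal, 2 h at 37 °C. Receiver side sampled, quantified by LC/MS; Papp from permeated amount, time, initial concentration and membrane area.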

[3] = Aqueous solubility of the compound in PBS at pH 7.4 after 15 mins by HPLC method; format: physicochemical
Mus musculus [4] = assay: Induction of sleep in C57BL/6NCrlCrlj mouse assessed as reduction in wakefulness time at 100 mg/kg up to 3 hrs by EEG/EMG analysis; format: functional, organism-based; design: dose 100 mg/kg
Method in brief: (§1)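 Oral dosing immediately before lights out, vehicle 10% Cremophor EL, 5% DMSO in saline (n = 7 per group). EEG/EMG amplified, filtered (50 Hz line), sampled at 128 Hz. Recordings were scored automatically in 10-s epochs as wakefulness, non-REM or REM sleep and checked by a blinded observer. Minutes were summed over 3 h from dosing relative to vehicle, with one-way ANOVA and Dunnett test.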

Mus musculus [5] = assay: Induction of non-REM sleep in C57BL/6NCrlCrlj mouse at 100 mg/kg up to 3 hrs by EEG/EMG analysis; format: functional, organism-based; design: dose 100 mg/kg; method in brief: as §1
Mus musculus [6] = assay: Reduction in locomotor activity in ddY mouse model at 100 mg/kg, po after 1 hr; format: functional, organism-based; design: dose 100 mg/kg
Method in brief: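 Male ddY mice kept on 12-h light/dark cycle; oral 10, 30 or 100 mg/kg (DMSO stock diluted twentyfold in 10% Cremophor EL/saline), n = 8 per dose, vehicle n = 16. Ambulation counted as infrared beam breaks in an open-field box over 1 h after dosing; mean ± SEM, one-way ANOVA with Dunnett versus vehicle.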

Mus musculus [7] = assay: Induction of sleep in po dosed C57BL/6NCrlCrlj mouse assessed as reduction in wakefulness time up to 3 hrs by EEG/EMG analysis; format: functional, organism-based
Method in brief: (§2)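 Mice with EEG/EMG recording dosed orally (30 or 100 mg/kg, vehicle 10% Cremophor EL, 5% DMSO in saline; n = 7) immediately before lights out. Signals sampled at 128 Hz, 50 Hz filtered; 10-s epochs auto-scored as wake, non-REM or REM, then checked by a blinded observer. Minutes summed hourly and over 3 h; one-way ANOVA with Dunnett versus vehicle.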

Mus musculus [8] = assay: Induction of non-REM sleep in po dosed C57BL/6NCrlCrlj mouse up to 3 hrs by EEG/EMG analysis; format: functional, organism-based; method in brief: as §2
Mus musculus [9] = assay: Induction of REM sleep in C57BL/6NCrlCrlj mouse at 30 to 100 mg/kg, po up to 3 hrs by EEG/EMG analysis; format: functional, organism-based; method in brief: as §2
[10] = Plasma concentration in C57BL/6N mouse at 100 mg/kg, po after 1 hr; format: ADME, organism-based; design: dose 100 mg/kg, route oral
Method in brief: (§3)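 Male C57BL/6N mice given single oral 100 mg/kg (suspension in 0.5% methylcellulose, or saline/Cremophor EL/DMSO 85:10:5). At 1 or 3 h, CSF taken from cisterna magna under pentobarbital, then aortic blood for plasma. Samples protein-precipitated with methanol/acetonitrile plus propranolol internal standard; LC/MS/MS in positive MRM mode, 1/x²-weighted calibration; mean ± SEM.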

[11] = Plasma concentration in C57BL/6N mouse at 100 mg/kg, po after 3 hrs; format: ADME, organism-based; design: dose 100 mg/kg, route oral; method in brief: as §3
[12] = Drug uptake in CSF of C57BL/6N mouse at 100 mg/kg, po after 1 hr; format: ADME, organism-based, Cerebrospinal fluid; design: dose 100 mg/kg, route oral; conditions: read-out: Drug uptake; method in brief: as §3
[13] = Drug uptake in CSF of C57BL/6N mouse at 100 mg/kg, po after 3 hrs; format: ADME, organism-based, Cerebrospinal fluid; design: dose 100 mg/kg, route oral; conditions: read-out: Drug uptake; method in brief: as §3

Structure (SMILES) | Ki (Orexin receptor type 2) [nM] | Ki [1] [nM] | Ratio [2] | solubility at 0.25 h [3] [µM] | also measured
COc1ccc(OC[C@@]2(c3ccccc3)C[C@H]2C(=O)N(C)c2ccccc2)cc1OC | 4680 | 7540 |  |  | 
COc1ccc(OC[C@@]2(c3ccccc3)C[C@H]2C(=O)c2ccccc2)cc1OC | 8650 | > 10000 |  |  | 
COc1ccc(OC[C@@]2(c3ccccc3)C[C@H]2C(=O)Nc2ccc(C#N)cn2)cc1OC (racemic) | 14 | 123 | 1.1 | 22 (≈ 9.45 µg/mL) | 
Cc1ccc(-c2nc3ccc(C)cn3c2CC(=O)N(C)C)cc1 |  |  |  |  | Activity (Mus musculus [4]): Active; Activity (Mus musculus [5]): Active
COc1ccc(OC[C@@]2(c3ccccc3)C[C@H]2C(=O)N2CCCc3ccccc32)cc1OC | > 10000 | > 10000 |  |  | 
O=C(Nc1ccccn1)[C@@H]1C[C@@]1(COc1ccccc1)c1ccccc1 | 967 | 6840 |  |  | 
COc1cccc(OC[C@@]2(c3ccccc3)C[C@H]2C(=O)Nc2ccccn2)c1 | 1330 | > 10000 |  |  | 
COc1ccc([C@]2(COc3ccccc3)C[C@H]2C(=O)Nc2ccccn2)cc1OC | 129 | > 10000 |  |  | 
COc1ccc(OCC2(c3ccccc3)CC2C(=O)Nc2ccc(C#N)cn2)cc1OC (single isomer, unassigned; (-)) [listing 1 of 2 here] |  |  |  |  | Activity (Mus musculus [6]): Active; Activity (Mus musculus [7]): Dose-dependent effect; Activity (Mus musculus [8]): Dose-dependent effect; Activity (Mus musculus [9]): inactive
COCc1ccc(OC[C@@]2(c3ccccc3)C[C@H]2C(=O)Nc2ccccn2)cc1OC | 3340 | 772 |  |  | 
COc1ccc(OC[C@@]2(c3ccccc3)C[C@H]2C(=O)Nc2nc(C)cs2)cc1OC | 14 | 832 | 1.5 | 11 (≈ 4.67 µg/mL) | 
COc1ccc(OC[C@@]2(c3ccccc3)C[C@H]2C(=O)Nc2cccnc2)cc1OC | 51 | 206 | 3.4 |  | 
COc1ccc(OC[C@@]2(c3ccccc3)C[C@H]2C(=O)NC2CCCCC2)cc1OC | 7850 | 2990 |  |  | 
Cc1nc(C(=O)N2CCCC[C@H]2CNC(=O)c2cccc3occc23)c(-c2ccc(F)cc2)s1 [SB-649868] | 8.5 |  |  |  | 
COc1ccc(OC[C@@]2(c3ccccc3)C[C@H]2C(=O)Nc2cc(C#N)ccn2)cc1OC | 34 | 103 | 1 | 10 (≈ 4.29 µg/mL) | 
COc1ccc(OCC2(c3ccccc3)CC2C(=O)Nc2ccc(C#N)cn2)cc1OC (single isomer, unassigned; (-)) [listing 2 of 2 here] | 5 | 106 | 1.1 | 15 (≈ 6.44 µg/mL) | concentration at 1 h [10]: 9900 nM; concentration at 3 h [11]: 3740 nM; concentration at 1 h [12]: 245 nM; concentration at 3 h [13]: 94 nM
COc1ccc(OC[C@@]2(c3ccccc3)C[C@H]2C(=O)Nc2ccccn2)cc1 | 588 | 5540 |  |  | 
COc1ccc(OCC2(c3ccccc3)CC2C(=O)Nc2ccc(C#N)cn2)cc1OC (single isomer, unassigned; (+)) | > 2000 | > 2000 |  |  | 
COc1ccc(OC[C@@]2(c3ccccc3)C[C@H]2C(=O)Nc2ccncc2)cc1OC | 85 | 1420 | 4.9 |  | 
COc1ccc(OC[C@@]2(c3ccccc3)C[C@H]2C(=O)Nc2ncc(C)s2)cc1OC | 35 | 291 | 2.4 | < 1 | 
COc1ccc(OC[C@@]2(c3ccccc3)C[C@H]2C(=O)Nc2ccccn2)cc1OC | 36 | 1070 | 0.9 | 32 (≈ 12.9 µg/mL) | 
COc1ccc(OC[C@@]2(c3ccccc3)C[C@H]2C(=O)Cc2ccccc2)cc1OC | > 10000 | > 10000 |  |  | 
COCc1cc(OC[C@@]2(c3ccccc3)C[C@H]2C(=O)Nc2ccccn2)ccc1OC | 384 | 747 |  |  | 
COc1ccc(OC[C@@]2(c3ccccc3)C[C@H]2C(=O)Nc2cc(C)on2)cc1OC | 28 | 505 |  | < 1 | 
COc1ccc(OC[C@@]2(c3ccccc3)C[C@H]2C(=O)Nc2ccccc2)cc1OC | 7.2 | 7.2 | 0.6 | 2 (≈ 0.807 µg/mL) | 
COc1ccc(OC[C@@]2(c3ccccc3)C[C@H]2CNc2ccccc2)cc1OC | 4230 | 4160 |  |  | 
